Assay results reported in article PMC8561282 (Haematologica, 2021).
Entries after “also recorded” stand apart in the source; their conditions may differ.

Assays:
[1] = test system: pentose phosphate pathway; assay: 1,2,3-13C3-glucose tracing; format: cell-based, mouse
Outline: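 Red cells from wild-type, humanized band 3, HA Del (lacking residues 1-11) and BS KO (lacking residues 12-23) mice were stimulated with methylene blue and incubated with 1,2,3-13C3-glucose at 37 °C for 1 h. In rescue arms, cells were preincubated with recombinant band 3 N-terminal peptide (residues 1-56). The read-out was the ratio of lactate isotopologues +3 (glycolysis) and +2 (pentose phosphate pathway), measured by UHPLC-MS.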

[2] = test system: RBC from WT, HuB3, HA Del and BS KO mice; assay: Glutathione oxidation; format: cell-based, mouse
GAPDH = assay: 15N-HSQC NMR of band 3 peptide 1-56 upon titration of GAPDH; format: binding; conditions: 25 °C, 100 or 200 GAPDH (mM in text, μM in legend)
Outline: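 15N-HSQC spectra of 15N-labelled recombinant band 3 peptide 1-56 were recorded at 25 °C on a 900 instrument using a standard sequence. Recombinant GAPDH (tetramer) was titrated at 0, 100 and 200 (units as printed are unreliable). Individual residue amide signals were followed across the titration.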

[3] = test system: RBC cytosol and membrane proteins; format: binding, human; conditions: part of macromolecular complexes with direct interactors
[4] = test system: pentose phosphate pathway; format: cell-based, human; conditions: RBC lysates, 1,2,3-13C3-glucose 5 mM, 37 °C, 1 h, methylene blue; recombinant peptide
Outline: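 Red cell lysates came from the band 3 Neapolis subject (AE1 residues 1-11 absent) and from healthy donors (n=3). Lysates were incubated with 1,2,3-13C3-glucose at 37 °C for 1 h under methylene blue stimulation, with or without recombinant N-terminal band 3 peptide (residues 1-56). Isotopologues were measured by UHPLC-MS to assess pentose phosphate pathway activation.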

[5] = recombinant peptide, 1,2,3-13C3-glucose, methylene blue

| Compound | Activation of the PPP, methylene blue stimulation, HA Del ([1]; 37 °C, 1 h, HA Del mouse RBC) | Glutathione oxidation with MB [2] | Y8 amide signal upon GAPDH titration (GAPDH) | Y46 amide signal upon GAPDH titration (GAPDH) | Candidate indirect interactors by pull-down followed by crosslinking [3] | PPP activation and glycolysis with peptide, all mouse strains ([1]; legend of Figure 1I, recombinant peptide, methylene blue) | PPP activation with peptide, BS KO mouse RBC [1, 5] | PPP activation with peptide, HA Del mouse RBC [1, 5] | Rescue of the deficit in PPP activation, band 3 Neapolis [4] |
| --- | --- | --- | --- | --- | --- | --- | --- | --- | --- |
| CN(C)c1ccc2nc3ccc(=[N+](C)C)cc-3sc2c1 [MB, methylene blue, reference compound] | ablated in HA Del mice | increased glutathione oxidation (GSSG/GSH ratios) | – | – | – | – | – | – | – |
| AE11-56: recombinantly expressed peptide coding for amino acids 1-56 of the N-terminus of band 3 (AE1) (MEELQDDYEDMMEENLEQEEYEDPDIPESQMEEPAAHDTEATATDYHTTSHPGTHK; UniProt P02730 1-56, looked up, fragment) | – | – | near complete disappearance of the central Y8 amide | no chemical shift perturbations | peroxiredoxin 2,[51] peroxiredoxin 6, catalase, phosphofructokinase isoforms,[12] proteins 4.1 and 4.2, glucose phosphate isomerase, stomatin, adducin b, carbonic anhydrase 1, and 1-phosphatidylinositol 4,5-bisphosphate phosphodiesterase η-2 | increased PPP activation and decreased glycolysis in HA Del mice and further exacerbated responses in all the other strains | higher basal levels and further increases in PPP activation by MB | the defect in PPP activation of HA Del mice was rescued | a defect that was corrected by rescue; also recorded: partially rescued in vitro |
